Results: ChEMBL document CHEMBL2331329, “Synthesis and biological evaluation of 2-(alkoxycarbonyl)-3-anilinobenzo[b]thiophenes and thieno[2,3-b]pyridines as new potent anticancer agents” (J Med Chem, 2013)

How the values were obtained:
[1] = Cytotoxicity against human SEM cells after 72 hrs by MTT assay; format: functional, cell-based
Procedure, shortened: (§1)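 Cells plated at 8 × 10^3 per well, 18 h at 37 °C, 5% CO2, then fresh medium with graded compound concentrations (DMSO ≤0.25%) for 72 h. Jurkat, SEM, HL-60 grown in RPMI-1640; A549, HeLa, HT-29, MCF-7 in DMEM; 10% FBS with penicillin/streptomycin. MTT viability read-out; IC50 vs 0.25% DMSO controls; mean ± SE of at least three independent experiments.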

HeLa = test: Cytotoxicity against human HeLa cells after 72 hrs by MTT assay; format: functional, cell-based
HT-29 = test: Cytotoxicity against human HT-29 cells after 72 hrs by MTT assay; format: functional, cell-based; settings: HT-29, 72 h
Jurkat = test: Cytotoxicity against human Jurkat cells after 72 hrs by MTT assay; format: functional, cell-based; procedure, shortened: as §1
MCF7 = test: Cytotoxicity against human MCF7 cells after 72 hrs by MTT assay; format: functional, cell-based; settings: MCF7, 72 h
A549 = test: Cytotoxicity against human A549 cells after 72 hrs by MTT assay; format: functional, cell-based; settings: A549, 72 h
HL-60 = test: Cytotoxicity against human HL60 cells after 72 hrs by MTT assay; format: functional, cell-based; settings: HL-60, 72 h
[2] = Cytotoxicity against human LoVo/DX cells after 72 hrs by MTT assay; format: functional, cell-based
Procedure, shortened: (§2)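 MTT viability test: 8 × 10^3 cells per well settled 18 h at 37 °C, 5% CO2, then given fresh medium with compound (from 10 mM DMSO stocks, final DMSO ≤0.25%) for 72 h. […] CEMVbl-100 is a vinblastine-selected P-gp line; LoVoDoxo is grown in Ham's F12 with 0.1 μg/mL doxorubicin. Resistance index = resistant IC50/parental IC50.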

LoVo [3] = test: Cytotoxicity against human LoVo cells after 72 hrs by MTT assay; format: functional, cell-based; procedure, shortened: as §2
LoVo [4] = test: Resistance index, ratio of IC50 for human LoVo/DX cells to IC50 for human LoVo cells; format: functional; procedure, shortened: as §2
[5] = Inhibition of bovine brain tubulin polymerization after 20 mins by turbidimetric analysis; design: species or system Bos taurus
Procedure, shortened: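 Bovine brain tubulin (10 μM) preincubated with varying compound concentrations in glutamate buffer at 30 °C, chilled to 0 °C, 0.4 mM GTP added, then warmed to 30 °C in a recording spectrophotometer.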

Bos taurus [6] = species: Bos taurus; test: Displacement of [3H]colchicine from bovine brain tubulin at 1 uM after 20 mins by turbidimetric analysis
Bos taurus [7] = species: Bos taurus; test: Displacement of [3H]colchicine from bovine brain tubulin at 5 uM after 20 mins by turbidimetric analysis
CCRF-CEM [8] = test: Resistance index, ratio of IC50 for human CEM/VBL100 cells to IC50 for human CEM cells; format: functional; procedure, shortened: as §2
[9] = Cytotoxicity against human CEM/VBL100 cells after 72 hrs by MTT assay; format: functional, cell-based; settings: CEM/VBL100, 72 h; procedure, shortened: as §2
CCRF-CEM [10] = test: Cytotoxicity against human CEM cells after 72 hrs by MTT assay; format: functional, cell-based; procedure, shortened: as §2
[11] = Antitumor activity against mouse BNL 1ME A.7R.1 cells xenografted in Balb/c mouse assessed as reduction in tumor growth at 5 mg/kg, ip QD for 7 days; format: functional; design: scale not given: the % may be the effect or the level left; settings: route intraperitoneal
Procedure, shortened: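 Male Balb/c mice, 8 weeks old, given 10^7 syngeneic BNL 1ME A.7R.1 hepatoma cells subcutaneously in the dorsal region in 200 μL PBS. Randomised to groups of five. Dosed intraperitoneally once daily for 7 days at 5 mg/kg in 0.9% NaCl with 5% PEG 400 and 0.5% Tween 80, against vehicle and CA-4P. Tumours measured daily by caliper, V = AB2/2; body weight recorded. Mean ± SEM.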

CCOC(=O)c1sc2ncccc2c1Nc1cc(OC)c(OC)c(OC)c1
IC50 [1]: 1850 nM
IC50 (HeLa): 2100 nM
IC50 (HT-29): 2260 nM
IC50 (Jurkat): 8450 nM
IC50 (MCF7): 5280 nM
IC50 (A549): 7160 nM
IC50 (HL-60): 6100 nM

COc1cccc2c1C(=O)c1c(O)c3c(c(O)c1C2=O)C[C@@](O)(C(=O)CO)C[C@@H]3O[C@H]1C[C@H](N)[C@H](O)[C@H](C)O1 [DOXORUBICIN]
IC50 [2]: 11300 nM
IC50 (LoVo [3]): 95.6 nM
Ratio IC50 (LoVo [4]): 118

COC(=O)c1sc2ccccc2c1Nc1cc(OC)c(OC)c(OC)c1
IC50 [1]: 179 nM
IC50 (HeLa): 427 nM
IC50 (HT-29): 299 nM
IC50 (Jurkat): 490 nM
IC50 (MCF7): 795 nM
IC50 (A549): 2850 nM
IC50 (HL-60): 1540 nM

CCOC(=O)c1sc2cc(OC)ccc2c1Nc1cc(OC)c(OC)c(OC)c1
IC50 [1]: 10.2 nM
IC50 [5]: 810 nM
inhibition (Bos taurus [6]): 77%
IC50 (HeLa): 0.56 nM
inhibition (Bos taurus [7]): 94%
IC50 (Jurkat): 3.3 nM
IC50 (MCF7): 5.6 nM
IC50 (A549): 8.9 nM
IC50 (HL-60): 31.6 nM

CC[C@]1(O)C[C@@H]2CN(CCc3c([nH]c4ccccc34)[C@@](C(=O)OC)(c3cc4c(cc3OC)N(C)[C@H]3[C@@](O)(C(=O)OC)[C@H](OC(C)=O)[C@]5(CC)C=CCN6CC[C@]43[C@@H]65)C2)C1 [VINBLASTINE]
Ratio IC50 (CCRF-CEM [8]): 105
IC50 [9]: 211 nM
IC50 (CCRF-CEM [10]): 2 nM

CCOC(=O)c1sc2cc(C)ccc2c1Nc1cc(OC)c(OC)c(OC)c1
IC50 [1]: 1.5 nM
IC50 [5]: 1100 nM
inhibition (Bos taurus [6]): 58%
IC50 (HeLa): 0.38 nM
inhibition (Bos taurus [7]): 89%
IC50 (HT-29): 6 nM
IC50 (Jurkat): 0.4 nM
IC50 (MCF7): 9 nM
IC50 (A549): 7.2 nM
IC50 (HL-60): 3.9 nM

CCOC(=O)c1sc2ccccc2c1Nc1cc(OC)c(OC)c(OC)c1
IC50 [1]: 1900 nM
IC50 (HeLa): 3100 nM
IC50 (HT-29): 1610 nM
IC50 (Jurkat): 3020 nM
IC50 (MCF7): 6390 nM
IC50 (A549): 8530 nM
IC50 (HL-60): 5490 nM

COc1ccc(/C=C\c2cc(OC)c(OC)c(OC)c2)cc1OP(=O)([O-])[O-].[Na+].[Na+] [FOSBRETABULIN DISODIUM]
Activity [11]: 44.5%

COC(=O)c1sc2cc(C)ccc2c1Nc1cc(OC)c(OC)c(OC)c1
IC50 [1]: 0.7 nM
IC50 [5]: 1200 nM
inhibition (Bos taurus [6]): 71%
IC50 (HeLa): 0.31 nM
inhibition (Bos taurus [7]): 95%
IC50 (HT-29): 1.9 nM
IC50 (Jurkat): 0.6 nM
IC50 (MCF7): 1.2 nM
IC50 (A549): 10.8 nM
IC50 (HL-60): 20.5 nM
